Measured values from ChEMBL document CHEMBL1135690, “Benzodiazepine receptor ligands. 7. Synthesis and pharmacological evaluation of new 3-esters of the 8-chloropyrazolo[5,1-c][1,2,4]benzotriazine 5-oxide. 3-(2-Thienylmethoxycarbonyl) derivative: an anxioselective agent in rodents” (J Med Chem, 2002).

Legend:
Mus musculus [1] = experiment: Percent anticonvulsant activity against pentylenetetrazole (PTZ)-induced attacks at 10 mg/kg peroral dose; format: functional; details: route oral
Outline: (§1)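 Male CD-1 mice dosed po in 1% carboxymethylcellulose, 30 min before PTZ (90 mg/kg sc, in 0.9% saline). Occurrence of clonic generalized convulsions noted over 30 min; χ² analysis vs control mice.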

Mus musculus [2] = experiment: Motor coordination of mouse as number of falls in 30 sec was reported after 10 mg/kg peroral dose using rotarod test; format: functional; details: route oral
Outline: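 Male CD-1 mice are dosed po in 1% CMC (flumazenil ip). Falls from a rota rod turning at 24 rpm are counted over 30 s, 25 min after drug administration, and compared with vehicle-treated mice. Means ± SEM.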

Mus musculus [3] = experiment: Anxiolytic activity in mice using light-dark box and no. of transfers between compartments were reported at 10 mg/kg peroral dose; format: functional; details: route oral
Outline: (§2)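 Male CD-1 mice (22–24 g) given drug po in 1% carboxymethylcellulose (10 mL/kg). Each mouse placed in the centre of the lighted area facing away from the dark compartment and allowed to explore for 5 min; time spent in the illuminated side and number of transfers between compartments recorded. Tests run between 10:00 and 15:00.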

Mus musculus [4] = experiment: Anxiolytic activity in mice using light-dark box and % time spent in light was reported at 10 mg/kg peroral dose; format: functional; details: route oral; outline: as §2
[5] = target: GABA-A receptor; anion channel (Homo sapiens) (UniProt P14867+P47870+P18507+P28472+P48169+Q99928+Q9UN88+P34903+O00591+O14764+Q8N1C3+P18505+P78334+P47869+P31644+Q16445); experiment: Percent inhibition [3H]Ro-151788 binding to Benzodiazepine receptor from bovine brain membrane at 10 uM; details: Bos taurus, target entry is the homologue from another species
[6] = target: GABA-A receptor; anion channel; set-up: species or system Bos taurus
Mus musculus [7] = experiment: Anxiolytic activity in mice using light-dark box and no. of transfers between compartments were reported at 100 mg/kg peroral dose; format: functional; details: route oral; outline: as §2
Mus musculus [8] = experiment: Anxiolytic activity in mice using light-dark box and % time spent in light was reported at 100 mg/kg peroral dose; format: functional; details: route oral; outline: as §2
Mus musculus [9] = experiment: Motor coordination of mouse as number of falls in 30 sec was reported after 100 mg/kg peroral dose using rotarod test; format: functional; details: route oral
Outline: (§3)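 Male CD-1 mice dosed po (suspension in 1% carboxymethylcellulose, 10 mL/kg). Rota rod turning at 24 rpm; falls from the rod counted over 30 s, 25 min after drug administration.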

Mus musculus [10] = experiment: Percent anticonvulsant activity against pentylenetetrazole (PTZ)-induced attacks at 100 mg/kg peroral dose; format: functional; details: route oral; outline: as §1
Mus musculus [11] = experiment: Anxiolytic activity in mice using light-dark box and % time spent in light was reported at 30 mg/kg peroral dose; format: functional; details: route oral; outline: as §2
Mus musculus [12] = experiment: Anxiolytic activity in mice using light-dark box and no. of transfers between compartments were reported at 30 mg/kg peroral dose; format: functional; details: route oral; outline: as §2
Mus musculus [13] = experiment: Motor coordination of mouse as number of falls in 30 sec was reported after 3 mg/kg peroral dose using rotarod test; format: functional; details: route oral; outline: as §3
Mus musculus [14] = experiment: Percent anticonvulsant activity against pentylenetetrazole (PTZ)-induced attacks at 3 mg/kg peroral dose; format: functional; details: route oral; outline: as §1
Mus musculus [15] = experiment: Percent anticonvulsant activity against pentylenetetrazole (PTZ)-induced attacks at 30 mg/kg peroral dose; format: functional; details: route oral; outline: as §1
Mus musculus [16] = experiment: Motor coordination of mouse as number of falls in 30 sec was reported after 30 mg/kg peroral dose using rotarod test; format: functional; details: route oral; outline: as §3
Mus musculus [17] = experiment: Anxiolytic activity in mice using light-dark box and no. of transfers between compartments were reported at 3 mg/kg peroral dose; format: functional; details: route oral; outline: as §2
Mus musculus [18] = experiment: Anxiolytic activity in mice using light-dark box and % time spent in light was reported at 3 mg/kg peroral dose; format: functional; details: route oral; outline: as §2

Question: What does the source list for `CN1C(=O)CN=C(c2ccccc2)c2cc(Cl)ccc21.O=C(OCc1ccsc1)c1cnn2c1n[n+]([O-])c1ccc(Cl)cc12`?
Answer: Activity (Mus musculus [1]): 100%; No. of falls (Mus musculus [2]): 0.55; No. of transfers (Mus musculus [3]): 27.9; Activity (Mus musculus [4]): 149.16%

Question: For `O=C(OCc1ccncc1)c1cnn2c1n[n+]([O-])c1ccc(Cl)cc12`, which inhibition [5] is on record?
Answer: 100%

Question: And the Ki [6]?
Answer: 44 nM

Question: With `CCOC(=O)c1ncn2c1CN(C)C(=O)c1cc(F)ccc1-2.O=C(OCc1cccs1)c1cnn2c1n[n+]([O-])c1ccc(Cl)cc12` as the compound, how does the No. of transfers (Mus musculus [7]) read?
Answer: 23

Question: And the Activity (Mus musculus [8])?
Answer: 124.08%

Question: `CN1C(=O)CN=C(c2ccccc2)c2cc(Cl)ccc21.O=C(OCc1ccco1)c1cnn2c1n[n+]([O-])c1ccc(Cl)cc12` was tested. Which Activity (Mus musculus [1]) did it give?
Answer: 88.9%

Question: And the No. of falls (Mus musculus [2])?
Answer: 1.55

Question: What about the No. of transfers (Mus musculus [3]) of the same compound?
Answer: 27.1

Question: What about the Activity (Mus musculus [4]) of the same compound?
Answer: 142.02%

Question: How did the Activity (Mus musculus [1]) turn out when `CN1C(=O)CN=C(c2ccccc2)c2cc(Cl)ccc21.O=C(OCc1ccoc1)c1cnn2c1n[n+]([O-])c1ccc(Cl)cc12` was run?
Answer: 88.9%

Question: And the No. of falls (Mus musculus [2])?
Answer: 0.44

Question: For `O=C(OCc1ccoc1)c1cnn2c1n[n+]([O-])c1ccc(Cl)cc12` [listing 1 of 2 here], which inhibition [5] is on record?
Answer: 96%

Question: With `CCOC(=O)c1ncn2c1CN(C)C(=O)c1cc(F)ccc1-2.CN1C(=O)CN=C(c2ccccc2)c2cc(Cl)ccc21` as the compound, how does the No. of falls (Mus musculus [9]) read?
Answer: 0.4

Question: And the Activity (Mus musculus [10])?
Answer: 20%

Question: And the Activity (Mus musculus [11])?
Answer: 154.8%

Question: And the No. of transfers (Mus musculus [12])?
Answer: 23

Question: And the No. of transfers (Mus musculus [7])?
Answer: 15.6

Question: What about the Activity (Mus musculus [8]) of the same compound?
Answer: 107%

Question: With `O=C(Cc1cnn2c1n[n+]([O-])c1ccc(Cl)cc12)OCc1ccccc1` as the compound, how does the inhibition [5] read?
Answer: 32%

Question: Which inhibition [5] does the source give for `O=C(CC1C=NN2c3cc(Cl)ccc3[N+]([O-])=NC12)Oc1ccccc1Cl` (configuration not stated) here?
Answer: 87%

Question: What about the Ki [6] of the same compound?
Answer: 489 nM

Question: `COc1ccccc1OC(=O)CC1C=NN2c3cc(Cl)ccc3[N+]([O-])=NC12` (configuration not stated) was tested. Which inhibition [5] did it give?
Answer: 88%

Question: What about the Ki [6] of the same compound?
Answer: 171 nM

Question: Which results are given for `O=C(OCc1ccoc1)c1cnn2c1n[n+]([O-])c1ccc(Cl)cc12` [listing 2 of 2 here]?
Answer: No. of falls (Mus musculus [9]): 0.18; No. of falls (Mus musculus [13]): 0.14; Activity (Mus musculus [10]): 36.4%; Activity (Mus musculus [11]): 132.27%; No. of transfers (Mus musculus [12]): 20.4; No. of transfers (Mus musculus [7]): 19.7; Activity (Mus musculus [14]): 0%; Activity (Mus musculus [1]): 20%; No. of falls (Mus musculus [2]): 0.2; No. of transfers (Mus musculus [3]): 16.57; Activity (Mus musculus [15]): 30%; Activity (Mus musculus [8]): 127.18%; No. of falls (Mus musculus [16]): 0.1; Activity (Mus musculus [4]): 118.95%; Ki [6]: 11.4 nM

Question: With `O=C(OCc1cccs1)c1cnn2c1nnc1ccc(Cl)cc12` as the compound, how does the inhibition [5] read?
Answer: 96%

Question: What about the Ki [6] of the same compound?
Answer: 6.26 nM

Question: For `O=C(Cc1cnn2c1n[n+]([O-])c1ccc(Cl)cc12)OCc1cccs1`, which inhibition [5] is on record?
Answer: 35%

Question: What does the source list for `O=C(OCc1ccsc1)c1cnn2c1n[n+]([O-])c1ccc(Cl)cc12`?
Answer: No. of transfers (Mus musculus [17]): 15.7; No. of falls (Mus musculus [13]): 0.2; Activity (Mus musculus [18]): 110.3%; Activity (Mus musculus [14]): 30%; Activity (Mus musculus [1]): 18.2%; No. of falls (Mus musculus [2]): 0.36; No. of transfers (Mus musculus [3]): 16; Activity (Mus musculus [15]): 9%; No. of falls (Mus musculus [16]): 0.27; Activity (Mus musculus [4]): 91.84%; Ki [6]: 13.3 nM

Question: For `COc1ccccc1COC(=O)C1C=NN2c3cc(Cl)ccc3[N+]([O-])=NC12` (configuration not stated), which inhibition [5] is on record?
Answer: 100%

Question: What about the Ki [6] of the same compound?
Answer: 1 nM
